Measurements published in ChEMBL document CHEMBL1124681, “Studies on hindered phenols and analogues. 1. Hypolipidemic and hypoglycemic agents with ability to inhibit lipid peroxidation” (J Med Chem, 1989).
≈ marks a conversion by molar mass, not a printed value.

Tests used:
Rattus norvegicus [1] = species: Rattus norvegicus; experiment: In vitro inhibitory activity against rat microsomal lipid peroxidation (m-LPO); assay type: functional
In short: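 Lipid peroxidation used rat liver microsomes driven by ferrous sulfate/cysteine, per the Malvy et al. approach. IC50 is given in µg/mL.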

Mus musculus [2] = experiment: In vivo activity against triglycerides (TG) by using Alloxan-induced hyperlipoperoxidemia method in BALB/c mice after peroral administration at 300 mg/Kg dose; assay type: functional
In short: (§1)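 Male BALB/c mice, 8 weeks old, were fasted 18 h and then given alloxan 75 mg/kg iv. Compound was dosed orally 30 min before and 24 and 30 h after alloxan. Cervical blood was taken at 48 h, diluted in saline and centrifuged. Serum LPO was measured by TBA method; cholesterol and TG by enzymatic kits. Values are % decrease versus alloxan controls without compound.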

Mus musculus [3] = experiment: In vivo activity against serum lipid peroxidation level (s-LPO) by using Alloxan-induced hyperlipoperoxidemia method in BALB/c mice after peroral administration at 100 mg/Kg dose; assay type: functional; in short: as §1
Mus musculus [4] = experiment: In vivo activity against hypocholesterol (CHOL) by using Alloxan-induced hyperlipoperoxidemia method in BALB/c mice after peroral administration at 100 mg/Kg dose; assay type: functional; in short: as §1
Mus musculus [5] = experiment: In vivo activity against serum lipid peroxidation level (s-LPO) by using Alloxan-induced hyperlipoperoxidemia method in BALB/c mice after peroral administration at 200 mg/Kg dose; assay type: functional; in short: as §1
Mus musculus [6] = experiment: In vivo activity against triglycerides (TG) by using Alloxan-induced hyperlipoperoxidemia method in BALB/c mice after peroral administration at 200 mg/Kg dose; assay type: functional; in short: as §1
Mus musculus [7] = experiment: In vivo activity against hypocholesterol (CHOL) by using Alloxan-induced hyperlipoperoxidemia method in BALB/c mice after peroral administration at 300 mg/Kg dose; assay type: functional; in short: as §1
Mus musculus [8] = experiment: In vivo activity against serum lipid peroxidation level (s-LPO) by using Alloxan-induced hyperlipoperoxidemia method in BALB/c mice after peroral administration at 300 mg/Kg dose; assay type: functional; in short: as §1
Rattus norvegicus [9] = experiment: Liver weight in Wistar-Imamichi rats at 200 mg/Kg dose in 12 rats; assay type: functional
Mus musculus [10] = experiment: In vivo activity against hypocholesterol (CHOL) by using Alloxan-induced hyperlipoperoxidemia method in BALB/c mice after peroral administration at 200 mg/Kg dose; assay type: functional; in short: as §1
Mus musculus [11] = experiment: (§2) In vivo activity against triglycerides (TG) by using Alloxan-induced hyperlipoperoxidemia method in BALB/c mice after peroral administration at 100 mg/Kg dose; assay type: functional; in short: as §1
Mus musculus [12] = experiment: as §2; assay type: functional; in short: as §1; remark: listed apart in the source
Mus musculus [13] = experiment: In vivo activity against hypocholesterol (CHOL) by Alloxan-induced hyperlipoperoxidemia method in BALB/c mice after peroral administration at 50 mg/Kg dose; assay type: functional; in short: as §1
Mus musculus [14] = experiment: In vivo activity against triglycerides (TG) by Alloxan-induced hyperlipoperoxidemia method in BALB/c mice after peroral administration at 50 mg/Kg dose; assay type: functional; in short: as §1
Mus musculus [15] = experiment: Hypoglycemic activity at dose 50 mg/Kg in KK-mice after peroral administration; assay type: functional
In short: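 Male KK-mice, a genetically diabetic NIDDM model, were housed singly from 8 weeks of age and used at about 4-5 months once body weight exceeded 40 g. Compound was suspended in 0.5% carboxymethylcellulose saline and dosed orally 18 h before tail-vein blood sampling into heparinized tubes. Plasma glucose was measured with a glucose analyzer. Values are % decrease versus vehicle-dosed controls run simultaneously.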

Mus musculus [16] = experiment: In vivo activity against serum lipid peroxidation level (s-LPO) by using Alloxan-induced hyperlipoperoxidemia method in BALB/c mice after peroral administration at 50 mg/Kg dose; assay type: functional; in short: as §1
Rattus norvegicus [17] = species: Rattus norvegicus; experiment: Inhibitory activity on peroxidation by a relative peroxide value(POV) to vitamin E by using ethyl linoleate; assay type: functional
In short: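 Peroxide formed was titrated with 0.01 N Na2S2O3 after adding water. The peroxide value was expressed relative to vitamin E.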

Rattus norvegicus [18] = species: Rattus norvegicus; experiment: Hypotriglyceridemic activity of Wistar-Imamichi rats in 12 animals

Row | Compound | IC50 (Rattus norvegicus [1]) [µg/mL] | Decrease (Mus musculus [3]) [%] | Decrease (Mus musculus [4]) [%] | Decrease (Mus musculus [11]) [%] | further results
1 | Cc1c(C)c2c(c(C)c1O)CCC(COc1ccc(CC3SC(=O)NC3=O)cc1)O2 (configuration not stated) | < 0.1 |  |  |  | 
2 | CC(=O)Oc1cc2c(cc1C)OC(C)(COc1ccc(CC3SC(N)=NC3=O)cc1)CC2 (configuration not stated) | 0.3 (≈ 0.66 µM) |  |  |  | 
3 | CCCC(=O)Oc1c(C)c(C)c2c(c1C)CCC(C)(COc1ccc(CC3SC(=O)NC3=O)cc1)O2 (configuration not stated) | < 0.1 |  |  |  | 
4 | CC(C)(Sc1cc(C(C)(C)C)c(O)c(C(C)(C)C)c1)Sc1cc(C(C)(C)C)c(O)c(C(C)(C)C)c1 [PROBUCOL] | > 1 | 5.8 | -1.1 | -5.3 | Decrease (Mus musculus [2]): -3%; Decrease (Mus musculus [5]): -22.1%; Decrease (Mus musculus [6]): -25.2%; Decrease (Mus musculus [7]): 0.8%; Decrease (Mus musculus [8]): 6.1%; Increase (Rattus norvegicus [9]): 0.2%; Decrease (Mus musculus [10]): -9.7%
5 | Cc1c(C)c2c(c(C)c1O)SC(C)O2 (configuration not stated) | < 0.1 |  |  |  | 
6 | Cc1c(C)c2c(c(C)c1O)CCC(C)(COc1ccc(CC3SC(N)=NC3=O)cc1)O2 (configuration not stated) | < 0.1 | 11.9 | 7.2 | 16.8 | 
7 | Cc1cc(C(C)(C)C)c(O)c(C(C)(C)C)c1 [BUTYLATED HYDROXYTOLUENE] | 0.1 (≈ 0.454 µM) |  |  |  | 
8 | Cc1c(C)c2c(c(C)c1OC(=O)c1cccnc1)CCC(C)(COc1ccc(CC3SC(=O)NC3=O)cc1)O2 (configuration not stated) | < 0.1 |  |  |  | 
9 | Cc1c(C)c2c(c(C)c1OC(=O)c1ccccc1)CCC(C)(COc1ccc(CC3SC(=O)NC3=O)cc1)O2 (configuration not stated) | 0.1 (≈ 0.183 µM) |  |  |  | 
10 | Cc1c(C)c2c(c(C)c1O)CCC(C)(CCOc1ccc(CC3SC(=O)NC3=O)cc1)O2 (configuration not stated) | < 0.1 |  |  |  | 
11 | Cc1c(C)c2c(c(C)c1O)CCC(C)(COc1ccc(CC3SC(=O)NC3=O)cc1)O2 (configuration not stated) [TROGLITAZONE] | 0.1 (≈ 0.226 µM) | 54.3 |  | 57.5 | Decrease (Mus musculus [12]): 57.5%; Decrease (Mus musculus [13]): 19.7%; Decrease (Mus musculus [14]): 31.9%; Decrease (Mus musculus [15]): 38.5%; Decrease (Mus musculus [16]): 36%
12 | CCC1(COc2ccc(CC3SC(=O)NC3=O)cc2)CCc2c(C)c(O)c(C)c(C)c2O1 (configuration not stated) | 0.1 (≈ 0.22 µM) | 17.6 | 19.5 | 14 | 
13 | Cc1cc(OCCCC(C)(C)C(=O)O)c(C)c(C)c1O | > 1 |  |  |  | Relative peroxidation (Rattus norvegicus [17]): 0.71
14 | Cc1c(C)c2c(c(C)c1O)CCC(C)(COc1ccc(CC(Cl)C(=O)O)cc1)O2 (configuration not stated) | 0.1 (≈ 0.239 µM) | 46.3 | 14.9 | 33.9 | 
15 | CCOC(=O)C(C)(C)Oc1ccc(Cl)cc1 [CLOFIBRATE] | > 1 | 26.6 | 5.9 | 19.6 | Decrease (Mus musculus [2]): 22.8%; Decrease (Mus musculus [7]): 6.8%; Decrease (Mus musculus [8]): 37.6%; Decrease (Mus musculus [14]): 1.1%; Increase (Rattus norvegicus [9]): 37.2%; Decrease (Mus musculus [16]): 2.8%; Decrease (Rattus norvegicus [18]): 37.6%
